The term Ki denotes a measure of affinity in units of concentration, obtained from inhibition or displacement. Low readings indicate tighter binding, high ones weaker binding. The term EC50 denotes the midpoint of the concentration-response curve. The inhibition in vivo is the drop in the measured response relative to a control, in per cent.

The first assay has as its target T1, Adrenergic receptor alpha-1 (Rattus norvegicus, UniProt P15823+P23944+P43140).
T1 sequence (P15823 whole entry): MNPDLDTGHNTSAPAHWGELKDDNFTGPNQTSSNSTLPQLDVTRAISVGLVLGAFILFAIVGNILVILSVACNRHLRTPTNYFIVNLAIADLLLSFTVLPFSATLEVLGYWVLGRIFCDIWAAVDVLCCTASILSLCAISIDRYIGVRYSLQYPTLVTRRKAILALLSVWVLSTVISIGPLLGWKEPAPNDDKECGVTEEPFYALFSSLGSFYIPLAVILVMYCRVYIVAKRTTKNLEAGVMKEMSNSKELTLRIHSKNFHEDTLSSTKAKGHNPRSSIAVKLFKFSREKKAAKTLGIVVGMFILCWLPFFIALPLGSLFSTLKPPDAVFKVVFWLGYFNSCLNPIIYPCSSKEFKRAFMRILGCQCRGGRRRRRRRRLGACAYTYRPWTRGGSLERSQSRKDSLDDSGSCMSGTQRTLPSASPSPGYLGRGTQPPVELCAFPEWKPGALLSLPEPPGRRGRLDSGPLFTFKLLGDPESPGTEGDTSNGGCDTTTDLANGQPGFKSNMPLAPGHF
T1 sequence (P23944 whole entry): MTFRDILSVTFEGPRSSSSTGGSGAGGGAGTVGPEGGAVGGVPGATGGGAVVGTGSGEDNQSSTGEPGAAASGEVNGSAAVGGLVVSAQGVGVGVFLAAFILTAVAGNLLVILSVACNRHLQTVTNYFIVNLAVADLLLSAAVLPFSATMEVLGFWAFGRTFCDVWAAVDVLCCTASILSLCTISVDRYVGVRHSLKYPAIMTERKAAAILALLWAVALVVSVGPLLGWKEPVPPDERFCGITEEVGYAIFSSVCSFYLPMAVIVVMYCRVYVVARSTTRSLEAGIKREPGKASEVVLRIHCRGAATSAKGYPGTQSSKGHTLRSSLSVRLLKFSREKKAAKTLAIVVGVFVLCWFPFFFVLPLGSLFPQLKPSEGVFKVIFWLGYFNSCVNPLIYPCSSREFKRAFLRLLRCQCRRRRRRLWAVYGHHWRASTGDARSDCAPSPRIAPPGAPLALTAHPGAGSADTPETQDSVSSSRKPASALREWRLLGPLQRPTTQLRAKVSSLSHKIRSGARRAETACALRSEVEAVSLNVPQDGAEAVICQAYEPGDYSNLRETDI
T1 sequence (P43140 whole entry): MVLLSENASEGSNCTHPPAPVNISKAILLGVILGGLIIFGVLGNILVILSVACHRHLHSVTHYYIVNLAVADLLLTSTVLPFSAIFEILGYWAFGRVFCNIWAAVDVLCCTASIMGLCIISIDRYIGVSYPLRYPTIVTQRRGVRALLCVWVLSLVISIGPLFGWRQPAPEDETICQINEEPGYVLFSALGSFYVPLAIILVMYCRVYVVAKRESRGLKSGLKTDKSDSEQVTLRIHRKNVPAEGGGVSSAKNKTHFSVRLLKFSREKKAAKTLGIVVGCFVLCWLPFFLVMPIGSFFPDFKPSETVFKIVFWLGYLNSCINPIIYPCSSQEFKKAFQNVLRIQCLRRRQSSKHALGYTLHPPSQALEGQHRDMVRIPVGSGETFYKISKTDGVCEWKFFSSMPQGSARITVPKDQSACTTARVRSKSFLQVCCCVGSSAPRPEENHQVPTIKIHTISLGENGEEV
As to the kind of experiment: Displacement of [3H]-Prazosin from alpha1 adrenergic receptor in rat brain cerebral cortex membranes by liquid scintillation counting analysis.
Conditions: not given
In kind it is cell membranes, Membrane. In outline: (§1)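 Rat cerebral cortex homogenized in ice-cold 50 mM Tris–HCl (pH 7.6), spun at 20,000 g for 20 min (0–4 °C), resuspended and spun again. Membranes incubated with 0.2 nM [3H]-prazosin (α1) or 2 nM [3H]-clonidine (α2) and seven to eight compound concentrations (10^-11 to 10^-4 M). Non-specific binding defined with 10 µM phentolamine (prazosin) or 10 µM clonidine (clonidine). Ended by GF/C filtration, counted by liquid scintillation. Run in duplicate; Ki from two independent experiments.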
(Displacement assays read how much labelled ligand stays bound in the presence of the test substance.)
Turning to `CC(C)Oc1ccccc1OCCN1CCC(NS(=O)(=O)c2cccc3cccnc23)CC1`, the inhibition constant Ki was 73 nM.

For the compound `CC(C)Oc1ccccc1OCCN1CCC(NS(=O)(=O)c2cccc(Cl)c2F)CC1`, the Ki was 131 nM.

Consider `CC(C)Oc1ccccc1OCCN1CC[C@@H](NS(=O)(=O)c2cc(Cl)ccc2F)C1`, for which the Ki is 106 nM.

`COc1ccccc1OCCN1CC[C@H](NS(=O)(=O)c2cccc(Cl)c2F)C1` showed an inhibitory constant (Ki) of 348 nM.

Regarding `COc1ccccc1OCCN1CC[C@@H](NS(=O)(=O)c2cc(Cl)ccc2F)C1`, the inhibitory constant (Ki) is reported as 289 nM.

In the case of `COc1ccccc1OCCN1CC[C@@H](NS(=O)(=O)c2cccc(Cl)c2F)C1`, the Ki came out at 241 nM.

Consider `CC(C)Oc1ccccc1OCCN1CCC(NS(=O)(=O)c2cc(Cl)ccc2F)CC1`, for which the Ki is reported as 118 nM.

As to `CC(C)Oc1ccccc1OCCN1CC[C@H](NS(=O)(=O)c2cc(Cl)ccc2F)C1`, the Ki was 242 nM.

A further assay addresses T2, Adrenergic receptor alpha-2 (Rattus norvegicus, UniProt P22086+P19328+P22909).
T2 sequence (P22086 whole entry): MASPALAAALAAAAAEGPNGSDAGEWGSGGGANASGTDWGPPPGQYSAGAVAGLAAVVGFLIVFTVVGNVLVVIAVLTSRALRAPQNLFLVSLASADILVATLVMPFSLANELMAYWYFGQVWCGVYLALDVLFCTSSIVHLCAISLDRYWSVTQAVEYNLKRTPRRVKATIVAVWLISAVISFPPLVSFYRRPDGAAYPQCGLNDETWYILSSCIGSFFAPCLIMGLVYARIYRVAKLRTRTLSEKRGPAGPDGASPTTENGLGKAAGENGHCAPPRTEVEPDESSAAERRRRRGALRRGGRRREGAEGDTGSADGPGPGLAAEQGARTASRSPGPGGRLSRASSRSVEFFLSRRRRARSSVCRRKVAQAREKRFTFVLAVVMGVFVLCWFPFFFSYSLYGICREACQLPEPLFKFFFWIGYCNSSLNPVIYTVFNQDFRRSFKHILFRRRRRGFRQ
T2 sequence (P19328 whole entry): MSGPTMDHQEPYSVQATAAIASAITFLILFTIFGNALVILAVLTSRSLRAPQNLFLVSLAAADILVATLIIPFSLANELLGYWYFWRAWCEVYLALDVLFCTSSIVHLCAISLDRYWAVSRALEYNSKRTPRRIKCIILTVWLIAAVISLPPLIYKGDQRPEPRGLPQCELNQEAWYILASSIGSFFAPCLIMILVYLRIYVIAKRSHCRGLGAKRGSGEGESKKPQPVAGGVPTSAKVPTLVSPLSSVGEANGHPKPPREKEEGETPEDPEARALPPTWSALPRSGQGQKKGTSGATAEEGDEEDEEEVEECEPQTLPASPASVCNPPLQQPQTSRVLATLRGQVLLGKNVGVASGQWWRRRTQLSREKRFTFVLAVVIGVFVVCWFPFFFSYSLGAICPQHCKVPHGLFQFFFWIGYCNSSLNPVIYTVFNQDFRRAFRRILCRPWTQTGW
T2 sequence (P22909 whole entry): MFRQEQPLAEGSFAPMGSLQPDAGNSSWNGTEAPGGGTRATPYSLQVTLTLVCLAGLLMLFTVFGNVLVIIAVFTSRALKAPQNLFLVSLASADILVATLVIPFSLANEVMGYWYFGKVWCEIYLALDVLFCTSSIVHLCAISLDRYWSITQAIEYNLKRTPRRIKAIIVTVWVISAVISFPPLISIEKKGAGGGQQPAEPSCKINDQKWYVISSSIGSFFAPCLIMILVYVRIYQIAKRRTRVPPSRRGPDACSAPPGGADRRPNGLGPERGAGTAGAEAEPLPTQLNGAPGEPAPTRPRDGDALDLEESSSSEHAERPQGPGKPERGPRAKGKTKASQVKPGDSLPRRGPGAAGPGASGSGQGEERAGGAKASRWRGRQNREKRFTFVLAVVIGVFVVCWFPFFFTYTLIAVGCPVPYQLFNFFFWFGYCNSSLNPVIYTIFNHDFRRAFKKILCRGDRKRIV
As to the kind of experiment: Displacement of [3H]-Clonidine from alpha2 adrenergic receptor in rat brain cerebral cortex membranes by liquid scintillation counting analysis.
Conditions: not given
In kind it is cell membranes, Membrane. The gist of the method: as §1
In turn, `CC(C)Oc1ccccc1OCCN1CCC(NS(=O)(=O)c2cccc3cccnc23)CC1` showed an inhibitory constant (Ki) of 194 nM.

For the compound `CC(C)Oc1ccccc1OCCN1CCC(NS(=O)(=O)c2cccc(Cl)c2F)CC1`, the inhibition constant Ki was 188 nM.

Turning to `CC(C)Oc1ccccc1OCCN1CC[C@@H](NS(=O)(=O)c2cc(Cl)ccc2F)C1`, the inhibition constant Ki came out at 398 nM.

Consider `COc1ccccc1OCCN1CC[C@H](NS(=O)(=O)c2cccc(Cl)c2F)C1`, for which the Ki is on record as over 10000 nM.

On to `COc1ccccc1OCCN1CC[C@@H](NS(=O)(=O)c2cc(Cl)ccc2F)C1`, for which the Ki amounted to 2354 nM.

The compound `COc1ccccc1OCCN1CC[C@@H](NS(=O)(=O)c2cccc(Cl)c2F)C1` showed an inhibition constant (Ki) of 1944 nM.

With `CC(C)Oc1ccccc1OCCN1CCC(NS(=O)(=O)c2cc(Cl)ccc2F)CC1`, the Ki is on record as 293 nM.

With `CC(C)Oc1ccccc1OCCN1CC[C@H](NS(=O)(=O)c2cc(Cl)ccc2F)C1`, the Ki is over 10000 nM.

The species named for a further assay is Rattus norvegicus. As to the kind of experiment: Selectivity ratio of Ki for alpha2 adrenergic receptor in rat brain cerebral cortex membranes to Ki for alpha1 adrenergic receptor in rat brain cerebral cortex membranes.
Conditions: not given
In kind it is cell membranes. The gist of the method: as §1
On to `CC(C)Oc1ccccc1OCCN1CCC(NS(=O)(=O)c2cccc3cccnc23)CC1`, for which the Ratio Ki worked out at 3.

Take `CC(C)Oc1ccccc1OCCN1CCC(NS(=O)(=O)c2cccc(Cl)c2F)CC1`: the Ratio Ki was 1.

As for `CC(C)Oc1ccccc1OCCN1CC[C@@H](NS(=O)(=O)c2cc(Cl)ccc2F)C1`, the Ratio Ki amounted to 4.

In the case of `COc1ccccc1OCCN1CC[C@H](NS(=O)(=O)c2cccc(Cl)c2F)C1`, the Ratio Ki is over 29.

For the compound `COc1ccccc1OCCN1CC[C@@H](NS(=O)(=O)c2cc(Cl)ccc2F)C1`, the Ratio Ki stood at 8.

Consider `COc1ccccc1OCCN1CC[C@@H](NS(=O)(=O)c2cccc(Cl)c2F)C1`, for which the Ratio Ki worked out at 8.

Consider `CC(C)Oc1ccccc1OCCN1CCC(NS(=O)(=O)c2cc(Cl)ccc2F)CC1`, for which the Ratio Ki is 3.

Regarding `CC(C)Oc1ccccc1OCCN1CC[C@H](NS(=O)(=O)c2cc(Cl)ccc2F)C1`, the Ratio Ki was over 41.

Another assay concerns the target T3, Alpha-1B adrenergic receptor (Homo sapiens, UniProt P35368).
T3 sequence (P35368 whole entry): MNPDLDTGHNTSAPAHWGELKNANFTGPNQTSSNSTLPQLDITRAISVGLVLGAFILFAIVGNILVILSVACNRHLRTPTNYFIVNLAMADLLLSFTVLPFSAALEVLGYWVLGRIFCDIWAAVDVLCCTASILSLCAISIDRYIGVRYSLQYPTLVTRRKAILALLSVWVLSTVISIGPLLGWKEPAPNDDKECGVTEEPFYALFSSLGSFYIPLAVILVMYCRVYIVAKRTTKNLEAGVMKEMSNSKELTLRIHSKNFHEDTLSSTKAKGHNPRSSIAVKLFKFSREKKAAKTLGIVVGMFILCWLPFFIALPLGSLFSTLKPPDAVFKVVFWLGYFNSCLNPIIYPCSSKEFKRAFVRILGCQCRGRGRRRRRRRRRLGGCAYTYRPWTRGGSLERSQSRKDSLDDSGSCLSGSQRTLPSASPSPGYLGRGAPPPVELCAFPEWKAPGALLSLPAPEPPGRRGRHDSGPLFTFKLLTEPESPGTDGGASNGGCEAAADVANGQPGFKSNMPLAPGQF
Briefly: Intrinsic activity at human alpha1B adrenergic receptor expressed in CHOK1 cells co-expressing aequorin assessed as inhibition of agonist induced calcium mobilization preincubated for 15 mins followed by agonist addition measured for 20 secs in presence of coelenterazine H by luminescence assay. In kind it is cell-based, CHO-K1.
Conditions: not given
The gist of the method:
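Frozen ready-to-use cells stably expressing α1B receptor and aequorin, resuspended in assay buffer with 5 µM coelenterazine h and rotated overnight at rt in the dark. Diluted to 5000 cells/20 µL. Agonist mode: cells injected onto ligands, light recorded 20 s. Antagonist mode: 15 min with compound at room temperature, then agonist at 3× EC80 final, light recorded 20 s. Mean EC50 from three experiments.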
On to `CCOc1ccccc1OCCN[C@H](C)Cc1ccc(OC)c(S(N)(=O)=O)c1` [TAMSULOSIN], for which the EC50 came to 0.13 nM.

The test system of another assay is Rattus norvegicus. Briefly: Hypotensive activity in normotensive anesthetized Wistar rat assessed as decrease in systolic blood pressure at 2 mg/kg, iv administered as single dose measured 60 mins post dose relative to control. In kind it is functional. To be noted: 1 h. The gist of the method: (§2)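 Male Wistar rats (200–250 g), groups of six, anaesthetized with thiopental 70 mg/kg ip. Left carotid artery cannulated with heparinized saline-filled tubing for pressure recording. Compounds dissolved in water and given once iv. Blood pressure taken at 0 min (control) and over 60 min afterward. Data as mean ± SEM, analysed by one-way ANOVA with Dunnett's test against 0 min.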
In the case of `CCOc1ccccc1OCCN[C@H](C)Cc1ccc(OC)c(S(N)(=O)=O)c1` [TAMSULOSIN], the inhibition in vivo at 2 mg/kg was 11 to 17%.

A further assay deals with Rattus norvegicus. Briefly: Hypotensive activity in normotensive anesthetized Wistar rat assessed as decrease in diastolic blood pressure at 2 mg/kg, iv administered as single dose measured 60 mins post dose relative to control. In kind it is functional. To be noted: 1 h. The gist of the method: as §2
As for `CCOc1ccccc1OCCN[C@H](C)Cc1ccc(OC)c(S(N)(=O)=O)c1` [TAMSULOSIN], the inhibition in vivo at 2 mg/kg was 11 to 18%.

For the origin of these results see ChEMBL document CHEMBL3861996, “Arylsulfonamide derivatives of (aryloxy)ethyl pyrrolidines and piperidines as α1-adrenergic receptor antagonist with uro-selective activity” (Bioorg Med Chem, 2016).
